Measurements as given in paper PMC6694902 (Journal of Taibah University Medical Sciences, 2017).
Converted amounts (≈) assume the structure as drawn. “And” between values parts separate entries of the source, which are not always exact repeats. Identical values can stand only once.

Legend:
[1] = DPPH radical scavenging assay; type: biochemical; details: mean ± S.D., n = 3; for IC50 (DPPH radical scavenging): graphically determined
How it was run: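 DPPH scavenging, a modified method, was read as absorbance at 517 nm for test compounds at several concentrations. BHT served as standard, and DPPH in methanol served as control. Percent inhibition was calculated from control and sample absorbances, and IC50 was obtained graphically. Data were analysed by one-way ANOVA with Dunnett's post hoc test.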

Cryptococcus neoformans [2] = test: Agar well diffusion, zone of inhibition; type: cell-based; details: mean ± S.D., n = 6
How it was run: (§1)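 Agar well diffusion on Sabouraud dextrose agar. C. albicans MTCC 3017 came from IMTECH; C. neoformans was an Utkal University strain. Plates were seeded with 1.5 × 10^6 CFU/mL suspensions (McFarland 0.5). Test compounds were dissolved in DMF (1 mg/mL stock) and loaded into wells, with fluconazole as reference. Incubation was 37 °C for 18–24 h, and zones were measured.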

[3] = system: Klebsiella pneumoniae (MTCC 109); test: Minimum inhibitory concentration; type: cell-based; details: 31.25–500 µg/mL tested, 37 °C, 18–24 h
How it was run: (§2)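 MIC was determined in nutrient agar wells seeded with bacteria (McFarland 0.5, 1.5 × 10^6 CFU/mL). E. coli (res) and S. aureus (res) were clinical isolates; K. pneumoniae was MTCC 109. DMF stocks at 1 mg/mL were diluted two-fold to five levels (31.25–500 µg/mL) in wells, with amoxicillin and ampicillin as references. Plates were incubated at 37 °C for 18–24 h.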

Escherichia coli (res) [4] = test: Minimum inhibitory concentration; type: cell-based; details: for Minimum inhibitory concentration (MIC), E. coli (res): 31.25–500 µg/mL tested, 37 °C, 18–24 h
How it was run: as §2

[5] = system: Candida albicans (MTCC 3017); test: Agar well diffusion, zone of inhibition; type: cell-based; details: mean ± S.D., n = 6
How it was run: as §1

[6] = system: Staphylococcus aureus (res); test: Minimum inhibitory concentration; type: cell-based; details: for Minimum inhibitory concentration (MIC), S. aureus (res): 31.25–500 µg/mL tested, 37 °C, 18–24 h
How it was run: as §2

Escherichia coli (res) [7] = test: Agar well diffusion, zone of inhibition; type: cell-based; details: mean ± S.D., n = 6; resistant to norfloxacin, ofloxacin, ampicillin, cefixime, nitrofurantoin
How it was run: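 Clinical isolate from a faecal sample (Bhubaneswar hospital). Nutrient agar plates were seeded with a 1.5 × 10^6 CFU/mL suspension matched to McFarland 0.5. Test compound was loaded into the agar wells from a DMF stock (1 mg/mL). Plates were incubated at 37 °C for 18–24 h and the inhibition zone was read. Amoxicillin and ampicillin were the reference antibiotics.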

[8] = system: Klebsiella pneumoniae (MTCC 109); test: Agar well diffusion, zone of inhibition; type: cell-based; details: mean ± S.D., n = 6
How it was run: (§3)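 Agar well diffusion on nutrient agar. K. pneumoniae MTCC 109 came from IMTECH; S. aureus (res) was an Utkal University isolate. Plates were seeded with 1.5 × 10^6 CFU/mL suspensions (McFarland 0.5). Test compounds were dissolved in DMF (1 mg/mL stock) and placed in wells, with amoxicillin and ampicillin as references. Plates were kept at 37 °C for 18–24 h, then zones were read.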

[9] = system: Staphylococcus aureus (res); test: Agar well diffusion, zone of inhibition; type: cell-based; details: mean ± S.D., n = 6; resistant to norfloxacin, ofloxacin, ampicillin, cefotaxime
How it was run: as §3

[10] = system: Candida albicans (MTCC 3017); test: Minimum inhibitory concentration; type: cell-based; details: for Minimum inhibitory concentration (MIC), C. albicans: 31.25–500 µg/mL tested, 37 °C, 18–24 h; for MIC: Candida albicans, MTCC3017, read-out: Minimum inhibitory concentration (MIC), C. albicans
How it was run: (§4)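 MIC was determined in agar wells on Sabouraud dextrose agar seeded with the fungal strain (McFarland 0.5, 1.5 × 10^6 CFU/mL). DMF stocks at 1 mg/mL were diluted two-fold to five levels (31.25–500 µg/mL) and loaded into wells, with fluconazole as reference. After 18–24 h at 37 °C, the lowest inhibitory concentration was taken as the MIC.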

Cryptococcus neoformans [11] = test: Minimum inhibitory concentration; type: cell-based; details: for Minimum inhibitory concentration (MIC), C. neoformans: 31.25–500 µg/mL tested, 37 °C, 18–24 h; for MIC: Cryptococcus neoformans, read-out: Minimum inhibitory concentration (MIC), C. neoformans
How it was run: as §4

Cc1cc(C(C)(C)C)c(O)c(C(C)(C)C)c1 [BHT, butylated hydroxy toluene, reference compound]
% Inhibition (DPPH) ([1]; Conc. 10 μg/mL): 32.32 ± 0.01% | % Inhibition (DPPH) ([1]; Conc. 30 μg/mL): 49.54 ± 0.01% | % Inhibition (DPPH) ([1]; Conc. 50 μg/mL): 59.99 ± 0.10% | % Inhibition (DPPH) ([1]; Conc. 70 μg/mL): 87.74 ± 0.06% | IC50 (DPPH radical scavenging) [1]: 31 ± 0.70 µg/mL (≈ 141 µM)

Cc1cc(N=Nc2ccc([O][Co][O]c3ccc(N=Nc4ccc(Br)c(C)c4)cc3C=Nc3nc(-c4ccc(Cl)cc4)cs3)c(C=Nc3nc(-c4ccc(Cl)cc4)cs3)c2)ccc1Br [Compound 6d, Bis[4-{(4-bromo-3-methylphenyl)diazenyl}-2-{(4-(4-chlorophenyl)thiazol-2-ylimino)methyl}phenoxy]cobalt]
zone of inhibition, C. neoformans (Cryptococcus neoformans [2]): 12.17 ± 2.71 mm | Minimum inhibitory concentration (MIC), K. pneumoniae [3]: 31.25 µg/mL | Minimum inhibitory concentration (MIC), E. coli (res) (Escherichia coli (res) [4]): 31.25 µg/mL | zone of inhibition, C. albicans [5]: 12.67 ± 2.34 mm | Minimum inhibitory concentration (MIC), S. aureus (res) [6]: 31.25 µg/mL | % Inhibition (DPPH) ([1]; Conc. 10 μg/mL): 36.53 ± 0.02 % | % Inhibition (DPPH) ([1]; Conc. 30 μg/mL): 43.03 ± 0.04% | % Inhibition (DPPH) ([1]; Conc. 50 μg/mL): 61.97 ± 0.08 % | % Inhibition (DPPH) ([1]; Conc. 70 μg/mL): 73.78 ± 0.07% | IC50 (DPPH radical scavenging) [1]: 38 ± 1.4 µg/mL | zone of inhibition, E. coli (res) (Escherichia coli (res) [7]): 15.5 ± 3.21 mm and 15.5 ± 3.21^∗ mm | zone of inhibition, K. pneumoniae [8]: 16.17 ± 2.99 mm and 16.17 ± 2.99^∗ mm | zone of inhibition, S. aureus (res) [9]: 16.83 ± 2.71 mm and 16.83 ± 2.71^∗ mm | Minimum inhibitory concentration (MIC), C. albicans [10]: 250 µg/mL | Minimum inhibitory concentration (MIC), C. neoformans (Cryptococcus neoformans [11]): 250 µg/mL

Bis[{4-((4-bromo-3-methylphenyl)diazenyl)-2-((4-phenylthiazol-2-limino)methyl)phenoxy}] cobalt [Compound 6a]
zone of inhibition, C. neoformans (Cryptococcus neoformans [2]): 13.67 ± 2.94 mm | Minimum inhibitory concentration (MIC), K. pneumoniae [3]: 31.25 µg/mL | Minimum inhibitory concentration (MIC), E. coli (res) (Escherichia coli (res) [4]): 31.25 µg/mL | zone of inhibition, C. albicans [5]: 12.83 ± 2.23 mm | Minimum inhibitory concentration (MIC), S. aureus (res) [6]: 31.25 µg/mL | % Inhibition (DPPH) ([1]; Conc. 10 μg/mL): 29.72 ± 0.07% | % Inhibition (DPPH) ([1]; Conc. 30 μg/mL): 43.32 ± 0.11% | % Inhibition (DPPH) ([1]; Conc. 50 μg/mL): 63.44 ± 0.07 % | % Inhibition (DPPH) ([1]; Conc. 70 μg/mL): 83.02 ± 0.06% | IC50 (DPPH radical scavenging) [1]: 36 ± 0.56 µg/mL | zone of inhibition, E. coli (res) (Escherichia coli (res) [7]): 16.67 ± 2.34 mm and 16.67 ± 2.34^∗ mm | zone of inhibition, K. pneumoniae [8]: 16.17 ± 1.94 mm and 16.17 ± 1.94^∗ mm | zone of inhibition, S. aureus (res) [9]: 20.83 ± 1.84 mm and 20.83 ± 1.84^∗ mm | Minimum inhibitory concentration (MIC), C. albicans [10]: 31.25 µg/mL | Minimum inhibitory concentration (MIC), C. neoformans (Cryptococcus neoformans [11]): 125 µg/mL

Cc1cc(N=Nc2ccc([O][Ni][O]c3ccc(N=Nc4ccc(Br)c(C)c4)cc3C=Nc3nc(-c4ccc(Cl)cc4)cs3)c(C=Nc3nc(-c4ccc(Cl)cc4)cs3)c2)ccc1Br [Compound 6f, bis[4-{(4-bromo-3-methylphenyl)diazenyl}-2-{(4-(4-chlorophenyl)thiazol-2-ylimino)methyl}phenoxy] nickel]
zone of inhibition, C. neoformans (Cryptococcus neoformans [2]): 10.33 ± 1.75 mm | Minimum inhibitory concentration (MIC), K. pneumoniae [3]: 31.25 µg/mL | zone of inhibition, C. albicans [5]: 12.5 ± 1.52 mm | Minimum inhibitory concentration (MIC), S. aureus (res) [6]: 31.25 µg/mL | % Inhibition (DPPH) ([1]; Conc. 10 μg/mL): 39.73 ± 0.02 % | % Inhibition (DPPH) ([1]; Conc. 30 μg/mL): 53.38 ± 0.03 % | % Inhibition (DPPH) ([1]; Conc. 50 μg/mL): 63.38 ± 0.01 % | % Inhibition (DPPH) ([1]; Conc. 70 μg/mL): 79.53 ± 0.02% | zone of inhibition, K. pneumoniae [8]: 16.67 ± 1.37^∗ mm | zone of inhibition, S. aureus (res) [9]: 15.17 ± 1.94 mm | Minimum inhibitory concentration (MIC), C. albicans [10]: 125 µg/mL | Minimum inhibitory concentration (MIC), C. neoformans (Cryptococcus neoformans [11]): 250 µg/mL

Cc1cc(N=Nc2ccc(O)c(C=Nc3nc(-c4ccc(Cl)cc4)cs3)c2)ccc1Br [5b(Lig), 4-[(4-bromo-3-methylphenyl)diazenyl]-2-[(4-(4-chlorophenyl)thiazol-2-ylimino)methyl]phenol]
zone of inhibition, C. neoformans (Cryptococcus neoformans [2]): 12.33 ± 1.75 mm | MIC (Escherichia coli (res) [4]; Escherichia coli, read-out: Minimum inhibitory concentration (MIC), E. coli (res), 31.25–500 µg/mL tested, 37 °C, 18–24 h): 31.2 µg/mL (≈ 61.1 µM) | zone of inhibition, C. albicans [5]: 12 ± 1.27 mm | % Inhibition (DPPH) ([1]; Conc. 10 μg/mL): 19.26 ± 0.04% | % Inhibition (DPPH) ([1]; Conc. 30 μg/mL): 38.53 ± 0.09% | % Inhibition (DPPH) ([1]; Conc. 50 μg/mL): 48.33 ± 0.07% | % Inhibition (DPPH) ([1]; Conc. 70 μg/mL): 79.89 ± 0.06% | IC50 (DPPH radical scavenging) [1]: 52 ± 1.13 µg/mL (≈ 102 µM) | zone of inhibition, E. coli (res) (Escherichia coli (res) [7]): 15.33 ± 2.07 mm | zone of inhibition, K. pneumoniae [8]: 13.5 ± 2.43 mm | zone of inhibition, S. aureus (res) [9]: 11.5 ± 1.87 mm | MIC [10]: 250 µg/mL (≈ 488 µM) | MIC (Cryptococcus neoformans [11]): 250 µg/mL (≈ 488 µM)

Cc1cc(N=Nc2ccc(O)c(C=Nc3nc(-c4ccccc4)cs3)c2)ccc1Br [5a(Lig), 4-[(4-bromo-3-methylphenyl)diazenyl)-2-[(4-phenylthiazol-2-ylimino)methyl]phenol]
zone of inhibition, C. neoformans (Cryptococcus neoformans [2]): 13.33 ± 1.37 mm | zone of inhibition, C. albicans [5]: 12.17 ± 2.23 mm | MIC ([6]; Staphylococcus aureus, read-out: Minimum inhibitory concentration (MIC), S. aureus (res), 31.25–500 µg/mL tested, 37 °C, 18–24 h): 31.2 µg/mL (≈ 65.5 µM) | % Inhibition (DPPH) ([1]; Conc. 10 μg/mL): 27.99 ± 0.04% | % Inhibition (DPPH) ([1]; Conc. 30 μg/mL): 39.34 ± 0.02% | % Inhibition (DPPH) ([1]; Conc. 50 μg/mL): 49.09 ± 0.07% | % Inhibition (DPPH) ([1]; Conc. 70 μg/mL): 63.9 ± 0.05% | IC50 (DPPH radical scavenging) [1]: 56 ± 0.78 µg/mL (≈ 117 µM) | zone of inhibition, E. coli (res) (Escherichia coli (res) [7]): 13.67 ± 2.34 mm | zone of inhibition, K. pneumoniae [8]: 12.67 ± 2.25 mm | zone of inhibition, S. aureus (res) [9]: 15.83 ± 2.79^∗ mm | MIC [10]: 250 µg/mL (≈ 524 µM) | MIC (Cryptococcus neoformans [11]): 250 µg/mL (≈ 524 µM)

Cc1cc(N=Nc2ccc([O][Ni][O]c3ccc(N=Nc4ccc(Br)c(C)c4)cc3C=Nc3nc(-c4ccccc4)cs3)c(C=Nc3nc(-c4ccccc4)cs3)c2)ccc1Br [Compound 6c, Bis[{4-((4-bromo-3-methylphenyl)diazenyl)-2-((4-phenylthiazol-2-ylimino)methyl)phenoxy}] nickel]
zone of inhibition, C. neoformans (Cryptococcus neoformans [2]): 15.83 ± 1.84 mm | Minimum inhibitory concentration (MIC), K. pneumoniae [3]: 62.5 µg/mL | zone of inhibition, C. albicans [5]: 11.33 ± 1.51 mm | Minimum inhibitory concentration (MIC), S. aureus (res) [6]: 62.5 µg/mL | % Inhibition (DPPH) ([1]; Conc. 10 μg/mL): 25.43 ± 0.08% | % Inhibition (DPPH) ([1]; Conc. 30 μg/mL): 39.65 ± 0.09% | % Inhibition (DPPH) ([1]; Conc. 50 μg/mL): 61.41 ± 0.04 % | % Inhibition (DPPH) ([1]; Conc. 70 μg/mL): 83.11 ± 0.04% | IC50 (DPPH radical scavenging) [1]: 40 ± 0.59 µg/mL | zone of inhibition, K. pneumoniae [8]: 14.67 ± 3.14 mm | zone of inhibition, S. aureus (res) [9]: 14.83 ± 1.84 mm | Minimum inhibitory concentration (MIC), C. albicans [10]: 250 µg/mL | Minimum inhibitory concentration (MIC), C. neoformans (Cryptococcus neoformans [11]): 31.25 µg/mL
